Results gathered from unrelated publications.
Compare with care: the assays were run in different laboratories.
Trypanothione synthetase: Trypanothione synthetase (Trypanosoma cruzi, UniProt Q9GT49)
BRWD3: BRWD3 (Homo sapiens, UniProt Q6RI45)
MTNR1A: Melatonin receptor type 1A (MTNR1A, Homo sapiens, UniProt P48039)
murC: UDP-N-acetylmuramate--L-alanine ligase (murC, Escherichia coli K-12, UniProt P17952)
Grm1: Metabotropic glutamate receptor 1 (Grm1, Rattus norvegicus, UniProt P23385)
BMP2K: BMP-2-inducible protein kinase (BMP2K, Homo sapiens, UniProt Q9NSY1)

SMILES	target	assay	test system	setting	endpoint	value
O=C(CN1C(=O)Cc2c([nH]c3ccc(Br)cc23)-c2ccc(Cl)cc21)N1CCCCC1	Trypanothione synthetase	enzyme activity, inhibitor, absorbance		30 µM	inhibition	7.1%
C[S+]([O-])c1ccc(-c2nc(-c3ccncc3)c(-c3ccc(F)cc3)[nH]2)cc1 (centres unmarked)	BRWD3	thermal stability, DSF		10 µM	ΔTm	0.55 °C
COc1cc2c(CCNC(C)=O)c[nH]c2cc1I	MTNR1A	cAMP, agonist, TR-FRET	CHO-K1	20 min	Emax	98%
O=C(Nc1ccc(C=NNS(=O)(=O)c2ccc3ccccc3c2)cc1)c1cc([N+](=O)[O-])cc([N+](=O)[O-])c1	murC	enzyme activity, inhibitor, absorbance		100 µM	remaining activity	72%
COc1cc(NC(C)=O)c(Cl)cc1C(=O)Nc1nccs1	Prostaglandin G/H synthase 1 (PTGS1, Homo sapiens, UniProt P23219)	enzyme activity, inhibitor		10 µM	inhibition	72%
Cc1cccnc1C(=O)Nc1ccc(N2C(=O)c3cccc(Cl)c3C2=O)c(Cl)c1	Grm1	calcium signal, positive allosteric modulator	T-REx-293		Emax	118%
O=C(NCCCNc1nc(Nc2cccc(CN3CCOCC3)c2)ncc1C1CC1)C1CCC1	BMP2K	enzyme activity, inhibitor, radiometric		1 µM	remaining activity	3%
O=C(CN1C(=O)Cc2c([nH]c3ccc(Br)cc23)-c2ccc(Cl)cc21)NC1=NCCS1	Trypanothione synthetase	enzyme activity, inhibitor, absorbance		30 µM	inhibition	16%
O=C(Nc1cccc(Nc2ncc(Br)c(NCCc3cnc[nH]3)n2)c1)N1CCCC1	BMP2K	enzyme activity, inhibitor, radiometric		1 µM	remaining activity	2%
COc1cc(I)c2[nH]cc(CCNC(C)=O)c2c1	MTNR1A	GTPγS binding, agonist, radiometric		cell membranes	Emax	39%
CCCOc1ccc(OC)c(F)c1C(=O)c1ccc(C(=O)N[C@@H]2CNC[C@H]2NC(=O)c2ccc3[nH]ncc3c2)cc1	Rho-associated protein kinase 2 (ROCK2, Homo sapiens, UniProt O75116)	enzyme activity, inhibitor		10 µM	remaining activity	3%
N#Cc1ccc(COc2ccccc2C=NNS(=O)(=O)Cc2ccccc2)cc1	murC	enzyme activity, inhibitor, absorbance		100 µM	remaining activity	100%
NS(=O)(=O)c1ccc(CNc2nc(Nc3cccc(NC(=O)N4CCCC4)c3)ncc2C2CC2)cc1	BMP2K	enzyme activity, inhibitor, radiometric		1 µM	remaining activity	64%
O=C(Nc1ccc(N2C(=O)c3ccccc3C2=O)c(Cl)c1)c1ncccc1O	Grm1	calcium signal, positive allosteric modulator	T-REx-293		Emax	105%
Cc1nn(CC(F)(F)F)cc1Nc1ncc(Br)c(NCc2ccc(S(N)(=O)=O)cc2)n1	BMP2K	enzyme activity, inhibitor, radiometric		1 µM	remaining activity	30%
CCN(Cc1ccccc1C(F)(F)F)C(=O)C1CCN(S(=O)(=O)c2ccc3[nH]ncc3c2)CC1	B1 bradykinin receptor (BDKRB1, Homo sapiens, UniProt P46663)	ligand displacement, radioligand		10 µM	inhibition	8%
O=C(Nc1ccc(C=NNS(=O)(=O)c2ccc3ccccc3c2)cc1)c1ccccc1	murC	enzyme activity, inhibitor, absorbance		100 µM	remaining activity	97%
CCc1ccc2scc(CCNC(C)=O)c2c1	MTNR1A	β-arrestin recruitment, agonist	CHO-K1	90 min	Emax	75%
Cc1cc2c(cc1N1C(=O)c3cccc4c(Cl)ccc(c34)C1=O)n(C)c(=O)n2C	BRWD3	thermal stability, DSF		10 µM	ΔTm	-0.5 °C
COc1cc2c(CCNC(C)=O)c(I)[nH]c2cc1[N+](=O)[O-]	MTNR1A	GTPγS binding, agonist, radiometric		cell membranes	Emax	72%
CN1CCN(CCNC(=O)CN2C(=O)Cc3c([nH]c4ccc(Br)cc34)-c3ccc(Cl)cc32)CC1	Trypanothione synthetase	enzyme activity, inhibitor, absorbance		30 µM	inhibition	16.8%
COc1ccc2[nH]cc(CCNC(C)=O)c2c1I	MTNR1A	β-arrestin recruitment, agonist	CHO-K1	90 min	Emax	91%
FC(F)(F)Oc1cccc(-c2cnc3ccc(-c4ccncc4)nn23)c1	Serine/threonine-protein kinase MRCK gamma (CDC42BPG, Homo sapiens, UniProt Q6DT37)	cell-free assay, competition with immobilised ligand		5 µM	remaining binding	18%
